The values that follow come from ChEMBL document CHEMBL4513216, “Probing the Open Global Health Chemical Diversity Library for Multistage-Active Starting Points for Next-Generation Antimalarials” (ACS Infect Dis, 2020).

The nature of the data set: Toxicity liver stage against HepG2, at 10uM. The data set is classed as cell-based. The note with it: human, HepG2-A16-CD81EGFP cells; read-out: INHIBITION
Set-up: test concentration 10 uM, cell line HepG2-A16-CD81EGFP. An outline of the steps:
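Uninfected HepG2-A16-CD81EGFP cells, 3 × 10^3 per well, 1536-well, plated on prespotted compound at 10 μM final, parasite-free screening media added to match infected plates; puromycin 10 μM positive, DMSO 0.5% negative; run in parallel with 48 h PbLuc assay at 37 °C, 5% CO2; viability by CellTiter-Glo luminescence, normalized to controls.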

For the compound `O=C(c1ccc[nH]1)N1CC2(CCN(c3nccs3)C2)C1`, the cytotoxicity at 10 µM was found to be 5.68%. Under `CC1=N[C@@]2(CC[C@@H]3CN(CC(C)C)C[C@@H]32)C(=O)N1C` stands 3.5%; under `CS(=O)(=O)NCC1CCCN(C(=O)c2ccc(F)c(F)c2)C1` (configuration not stated), -10.3%. Under `c1ccc(-n2cc(CNC3CCc4ncnn4C3)cn2)cc1` (configuration not stated) stands -26.6%. Under `CC(C)n1cnnc1C1CCCN(S(=O)(=O)CCCF)C1` (configuration not stated) stands 7.39%; under `O=C1CC(c2ccncc2)C2(CCN(CCO)CC2)N1` (configuration not stated), -3.4%; under `CCOC(C)C(=O)NCc1ccc(N(C)C)cc1` (configuration not stated), -13.3%.

`CN(C)S(=O)(=O)N1CC[C@]2(O)CCN(CCc3cccc(F)c3)C[C@@H]2C1`: the cytotoxicity at 10 µM is -3.38%.

As to `O=C(NCCN1CCOCC1)c1nc(-c2ccc3[nH]ccc3c2)no1`, the cytotoxicity at 10 µM is -7.53%. For the compound `CN(C(=O)Cn1nc(-c2ccc(Cl)cc2)ccc1=O)C1CCS(=O)(=O)C1` (configuration not stated), the cytotoxicity at 10 µM turned out to be 1.96%. The value for `CC(C)c1nsc(N2CCC(OCCN3CCOCC3)CC2)n1` was -14.2%; that for `COC(=O)c1ccc(N2CCC(N(C)c3ccccc3)CC2)nn1` was -4.92%; that for `N#Cc1ccccc1OCCN1CCCC1Cn1cccn1` (configuration not stated) was -9.14%. For `Cn1cc(N2CC3(COCCN(Cc4ccccn4)C3)OCC2=O)cn1` (configuration not stated), the cytotoxicity at 10 µM is -79.1%. Take `Cc1csc(C2(NCC(O)COC(C)C)CCCC2)n1` (configuration not stated): the cytotoxicity at 10 µM was 4.53%. For `COCc1nc(C(=O)NS(=O)(=O)c2cc(F)ccc2F)cs1`, the cytotoxicity at 10 µM was -2.22%. Under `CC(O)CN1CCN(Cc2coc(-c3cccc(Cl)c3)n2)CC1` (configuration not stated) stands -4.73%; under `Cc1cc(Nc2ccc(F)cn2)cc(C2CCCN2)n1` (configuration not stated), 0.0453%; under `CN1CCCC1c1nccnc1-c1ccc(C(=O)O)cc1` (configuration not stated), 11%.

On to `Cn1c(CO)cnc1SC1CCCN(c2ccccc2F)C1=O` (configuration not stated), for which the cytotoxicity at 10 µM was -4%. Under `NC(=O)c1cccc2nc([C@H]3CCN(Cc4ccccc4F)C3)[nH]c12` stands 20.8%. Under `CN(C)C(=O)COC[C@@]12CCC[C@@H]1CN(C1CCCC1)C2` stands -13.2%. As for `CN(C)S(=O)(=O)c1csc(C(=O)N2CCSCC2)c1`, the cytotoxicity at 10 µM was -51.6%. As to `O=C(NCCN1CCCC1)c1ccc2c(-c3nccs3)noc2c1`, the cytotoxicity at 10 µM was -2.79%. The value for `CNC(=O)[C@@H]1[C@H]2CN(Cc3ccccn3)CCN2C[C@H]1c1ccccc1` was 3.38%; that for `Cc1cc(NC2CCC(=O)N(C)C2)n2nccc2n1` (configuration not stated) was -0.714%; that for `CCCc1nnc2sc(-c3cc(C(C)C)n[nH]3)nn12` was 17.7%. Under `Cc1cccc(S(=O)(=O)NC2CCN(CC(F)(F)F)C2)c1` (configuration not stated) stands 0.741%. Take `COCCCC(=O)N(C)c1ccc(F)c(Cl)c1`: the cytotoxicity at 10 µM is -0.577%. Under `CCn1nc(C)cc1C(=O)N1CCCN(CCCc2ccccc2)CC1` stands -1.45%; under `OCCC[C@@H]1CN(c2ncc(Cl)cc2Cl)CC[C@@H]1N1CCOCC1`, 4.24%. Under `Cc1cccnc1CNc1ccc(C(=O)N2CCc3ccccc32)cn1` stands -0.608%.

For the compound `Cc1ccc(-c2cn3c(n2)CO[C@@H](CNCc2cccnc2)C3)cc1`, the cytotoxicity at 10 µM is -105%. For `CC(C)c1noc(CCNC(=O)NCC2Cc3ccccc3O2)n1` (configuration not stated), the cytotoxicity at 10 µM was 7.4%.

Regarding `Cc1noc([C@H]2C[C@@H]3CCN(c4nnc(C)s4)C[C@H]3O2)n1`, the cytotoxicity at 10 µM was 3.55%. As to `CN1CCC(Oc2ccc(NC(=O)c3cccc(Cl)c3)cc2)CC1`, the cytotoxicity at 10 µM was -8.45%.

On to `CC(C)N1CCC(C(=O)N2CCc3c(nc(CC4CC4)[nH]c3=O)C2)CC1`, for which the cytotoxicity at 10 µM is -4.92%.

As to `CC(=O)NS(=O)(=O)c1ccc(F)cc1C(F)(F)F`, the cytotoxicity at 10 µM was determined as 1.25%. For `CNc1nc2cn(Cc3ccc(Cl)cc3)c(=O)c-2c[nH]1`, the cytotoxicity at 10 µM was determined as 8.93%. Regarding `Cc1cnc(C(=O)N[C@H]2CN(CCS(C)(=O)=O)C[C@@H]2C2CC2)cn1`, the cytotoxicity at 10 µM was 17.6%. In the case of `COCc1nc(CNC(=O)c2cc(C)c(C)[nH]c2=O)no1`, the cytotoxicity at 10 µM was 4.19%. The value for `Cc1ncsc1C(=O)NC1CCN(CC(=O)NCc2ccccc2)CC1` was -4.62%.

For the compound `COc1ccc(C(=O)N2Cc3cc(C)ccc3OCC2CN(C)C)cc1` (configuration not stated), the cytotoxicity at 10 µM was -14.5%. As to `CCCn1cnnc1CNC(=O)C1COc2c(cccc2OC)C1` (configuration not stated), the cytotoxicity at 10 µM was -1.26%. On to `c1cc(-c2c[nH]nc2C2CCCCC2)nc(N2CCCCCC2)n1`, for which the cytotoxicity at 10 µM came to 8.07%. For `O=C(CCNC(=O)c1ccoc1)Nc1ccccc1F`, the cytotoxicity at 10 µM was -8.38%. In the case of `Cc1cccc(C(=O)NCCCN2CCN(c3ccccc3)CC2)c1`, the cytotoxicity at 10 µM amounted to 7.67%. Under `COc1ccc(CC(=O)N(C)c2cccnc2N(C)C)c(Cl)c1` stands 5.71%; under `c1ccc(OCCNCc2cccs2)nc1`, -3.26%. In the case of `Cc1ccccc1-n1cc(-c2ccnc(N[C@H](CO)C(C)C)n2)cn1`, the cytotoxicity at 10 µM worked out at 4.43%. On to `Cc1n[nH]c(C)c1C1CCCN1C(=O)c1coc(Br)c1` (configuration not stated), for which the cytotoxicity at 10 µM stood at 4.23%.

On to `Cc1noc(C2CCN(C(=O)c3ccc(N(C)C)nc3)CC2)n1`, for which the cytotoxicity at 10 µM was -5.95%.

Regarding `CSCCC(=O)N1CCCC(n2ccnc2)C1` (configuration not stated), the cytotoxicity at 10 µM is -6.28%. Turning to `COc1ccc(CNc2cnn(CC(F)F)c2)cc1`, the cytotoxicity at 10 µM is -7.47%.

In the case of `Cc1nn(C)c(C)c1Cc1nc(N(C)C)no1`, the cytotoxicity at 10 µM came out at 7.06%. Turning to `Cc1ccn2ncc(C(=O)N3CCCC(c4cc(C)[nH]n4)C3)c2n1` (configuration not stated), the cytotoxicity at 10 µM is -8.02%. The value for `COc1ccc(CN(C)C(=O)CN2CC(n3cccn3)C2)cc1F` was -0.717%.

On to `CCN(CCOC)C(=O)c1cc(COc2ccc3c(c2)CCCC3)on1`, for which the cytotoxicity at 10 µM is -146%.

Regarding `CC(C)(O)CN1CCC(=O)N(Cc2ccco2)Cc2cc(F)ccc21`, the cytotoxicity at 10 µM is -3.66%. In the case of `Cc1ccc(OCCN(C)Cc2nc3c(cnn3C)c(=O)[nH]2)cc1`, the cytotoxicity at 10 µM is -3.44%. The value for `CN(CCc1ccccn1)c1cnn(C)c(=O)c1Br` was -5.03%; that for `CCc1ccccc1CN1CC[C@@H](NC(=O)c2cccnc2)[C@H](O)C1` was -9.67%. Under `CCNC(=O)CN(CC)C(=O)c1csc(Cc2ccccc2F)n1` stands 7.6%. For `CC(=O)NC1CCCN(C(=O)NCc2ccc(-c3ccn[nH]3)cc2)C1` (configuration not stated), the cytotoxicity at 10 µM is -7.84%. Under `Cc1ccc(C)c(C(=O)N2CCOC(CCN(C)C)C2)c1` (configuration not stated) stands -0.63%; under `Cc1csc(C(C)(C)NCc2ncc(-c3ccccc3)o2)n1`, 7.95%; under `Cc1cnn(CC2CCCN2Cc2cn3ccsc3n2)c1` (configuration not stated), -1.75%. The value for `CC(C)n1cnnc1CN(C)C(=O)c1cccnc1O` was 2.1%; that for `NC(=O)c1cnn2c1NCC(CNCCc1ccco1)C2` (configuration not stated) was 1.46%. Under `O=C(NCc1ccon1)c1c(F)cc(Br)cc1F` stands 12.3%; under `Cc1ccc2c(cnn2CCC(=O)NCc2csc(C3CC3)n2)c1`, 4.88%. For the compound `CN(C)C(=O)CN1CCC2(C1)CN(CC1CCOC1)C2` (configuration not stated), the cytotoxicity at 10 µM is 8.43%. On to `Cc1nc(NC(=O)c2ccc(-n3ncc(C#N)c3N)cc2)sc1C`, for which the cytotoxicity at 10 µM is 7.13%. Under `CC(NS(C)(=O)=O)c1nc(-c2ccc(Br)cc2)no1` (configuration not stated) stands 4.29%; under `COC(=O)CC1CCN(C(=O)c2ccccc2-n2nnnc2C)CC1`, -7.27%; under `CC(NC(=O)NCc1cccs1)c1ccc2c(c1)CCC(=O)N2` (configuration not stated), 5.41%. For the compound `CN1[C@H](Cn2cncn2)C[C@@H]2CN(Cc3cccc(C#N)c3)CC[C@@H]21`, the cytotoxicity at 10 µM was -9.78%. Take `CCOCC1c2c(cnn2CC2CC2)CCN1Cc1nccs1` (configuration not stated): the cytotoxicity at 10 µM was determined as 85.9%. For `CCc1nnc2n1CCN(C(=O)c1ccc(-c3ccco3)[nH]c1=O)C2`, the cytotoxicity at 10 µM is -11.5%. The value for `CN(C)c1ncc(I)c(C2CCCN2C)n1` (configuration not stated) was 3.7%; that for `CC1(C)CC(=O)c2cnc3nc(N4CCCCC4)nc(O)c3c2C1` was -0.0124%; that for `O=S(=O)(N1CCCCCC1)N1CCN(Cc2ccc(F)cc2Br)CC1` was -132%.

Take `C1CC1c1nsc(N2CCN(C3CC3)CC2)n1`: the cytotoxicity at 10 µM was -16.4%. `Cn1ccc(CN2CCC(NC(=O)NC3CCCCC3)CC2)cc1=O`: the cytotoxicity at 10 µM is -6.26%. The value for `Cc1nn2c(NC(=O)CSc3ncccn3)csc2nc1=O` was 2.74%.

In the case of `O=C(c1ccsc1)N1CCC2(CCN(Cc3ccccn3)C2=O)C1` (configuration not stated), the cytotoxicity at 10 µM is -147%. Under `CN(C)C(=O)N1C[C@H]2CC[C@@H](C1)N(C(=O)CCCn1cncn1)C2` stands -12.2%; under `CNS(=O)(=O)Cc1ccc(CNC(=O)c2ccc(C)[nH]c2=O)cc1`, -3.3%. As to `CC(=O)Nc1nc(C(=O)NCCOc2ccc(C)cc2)cs1`, the cytotoxicity at 10 µM was 5.35%.

With `COc1cccc2c1OCC(C(=O)NCc1c(C)noc1C)C2` (configuration not stated), the cytotoxicity at 10 µM is -15.5%. With `CCc1nc(CN(CCc2ccccc2)C2CCN(C)CC2)no1`, the cytotoxicity at 10 µM is -0.355%.

For `CC(C)N(Cc1ccccc1)C(=O)NCCNC(=O)c1cccnc1`, the cytotoxicity at 10 µM was -1.66%. Under `Cn1ccc(CS(=O)(=O)Cc2ccccc2)cc1=O` stands 6.02%; under `COc1ccccc1OC1CCN(Cc2ccc(N(C)C)nc2)CC1`, -11.8%; under `Fc1ccc(OCC2CCCO2)c(NCc2noc(C3CC3)n2)c1` (configuration not stated), 9.61%. Take `C[C@@H]1CN(C2(C(=O)N3CC[C@H](O)C3)Cc3ccccc3C2)C[C@H](C)O1`: the cytotoxicity at 10 µM was -5.19%. Under `Cc1ccncc1NS(=O)(=O)c1ccc(Cl)s1` stands 0.405%.
